Reference: ChEMBL document CHEMBL3600302, “A Ligand-Based Drug Design. Discovery of 4-Trifluoromethyl-7,8-pyranocoumarin as a Selective Inhibitor of Human Cytochrome P450 1A2” (J Med Chem, 2015)

Assays:
CYP1A2 = biological target: T1, CYP1A2 (Homo sapiens, UniProt P05177); experiment: Inhibition of human microsomal CYP1A2-dependent methoxyresorufin-O-demethylase activity at 10 nM preincubated for 5 mins followed by NADPH regenerating solution and substrate addition measured over 6 mins by spectrofluorimetric analysis relative to control; details: human microsomal CYP1A2, probe methoxyresorufin (O-demethylation)
T1 sequence (P05177 whole entry): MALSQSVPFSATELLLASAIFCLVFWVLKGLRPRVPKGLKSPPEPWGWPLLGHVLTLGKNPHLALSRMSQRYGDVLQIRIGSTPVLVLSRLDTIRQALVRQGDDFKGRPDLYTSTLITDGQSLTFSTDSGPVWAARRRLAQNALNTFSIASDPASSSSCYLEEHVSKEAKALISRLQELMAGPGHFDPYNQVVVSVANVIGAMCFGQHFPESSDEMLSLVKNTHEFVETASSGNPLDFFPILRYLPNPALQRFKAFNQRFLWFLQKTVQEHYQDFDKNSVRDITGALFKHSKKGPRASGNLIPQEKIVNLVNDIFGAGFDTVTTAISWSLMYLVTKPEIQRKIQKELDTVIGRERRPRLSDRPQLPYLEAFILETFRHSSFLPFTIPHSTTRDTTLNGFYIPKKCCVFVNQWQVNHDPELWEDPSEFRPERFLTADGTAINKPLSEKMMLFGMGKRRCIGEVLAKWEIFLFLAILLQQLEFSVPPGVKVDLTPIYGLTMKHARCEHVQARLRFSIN

[1] = biological target: T2, Aryl hydrocarbon receptor (Homo sapiens, UniProt P35869); experiment: Activation of human AhR expressed in Saccharomyces cerevisiae MYA-3637 assessed as upregulation of […] at >10^-7 M by LacZ reporter assay; format: ADME
T2 sequence (P35869 whole entry): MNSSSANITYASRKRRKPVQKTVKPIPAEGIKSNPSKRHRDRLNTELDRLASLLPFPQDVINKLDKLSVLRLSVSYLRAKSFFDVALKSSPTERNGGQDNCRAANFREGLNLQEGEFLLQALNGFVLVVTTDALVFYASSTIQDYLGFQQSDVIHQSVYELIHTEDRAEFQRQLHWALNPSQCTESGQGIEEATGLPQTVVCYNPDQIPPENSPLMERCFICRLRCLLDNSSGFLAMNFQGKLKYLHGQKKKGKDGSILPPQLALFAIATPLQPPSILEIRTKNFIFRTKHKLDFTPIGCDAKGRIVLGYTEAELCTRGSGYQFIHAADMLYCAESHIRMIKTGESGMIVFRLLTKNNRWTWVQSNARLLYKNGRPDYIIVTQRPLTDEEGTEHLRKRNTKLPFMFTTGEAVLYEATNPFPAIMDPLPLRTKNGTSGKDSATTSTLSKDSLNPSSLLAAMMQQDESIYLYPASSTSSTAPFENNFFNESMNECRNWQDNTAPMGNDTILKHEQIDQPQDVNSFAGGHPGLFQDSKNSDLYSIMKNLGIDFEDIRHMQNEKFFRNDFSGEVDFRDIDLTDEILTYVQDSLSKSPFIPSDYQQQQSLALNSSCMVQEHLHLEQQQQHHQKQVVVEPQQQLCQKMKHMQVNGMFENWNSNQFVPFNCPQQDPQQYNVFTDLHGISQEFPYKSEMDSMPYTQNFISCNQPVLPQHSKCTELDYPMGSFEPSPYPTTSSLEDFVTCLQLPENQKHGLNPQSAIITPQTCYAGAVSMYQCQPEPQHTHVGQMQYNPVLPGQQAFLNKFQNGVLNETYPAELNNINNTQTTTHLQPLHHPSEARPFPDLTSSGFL
Procedure, shortened: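 Yeast MYA-3637 carrying integrated human AhR (GAL promoter) and a lacZ reporter, grown on synthetic minimal medium without tryptophan, with galactose as carbon source. Compounds in DMSO were added to overnight culture in quadruplicate. Next day A600 was read, then lysis buffer (0.2% sarcosyl, 1 mM DTT, 0.4 mg/mL ONPG) was added. A405/A600 ratio was taken. βNF 10^-8 M served as positive control. At least three repeats.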

Cytochrome P450 1A2 = biological target: T3, Cytochrome P450 1A2 (Homo sapiens, UniProt P05177); experiment: Inhibition of human microsomal CYP1A2-dependent methoxyresorufin-O-demethylase activity by spectrofluorimetric analysis in presence of NADPH regenerating solution
T3 sequence (P05177 whole entry): T1 sequence (P05177 whole entry)
Procedure, shortened: (§1)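 Microsomal P450 (final 5 nM) in 0.1 M potassium phosphate pH 7.6 with MgCl2 at 37 °C. Substrate final 5 µM: ethoxyresorufin for 1A1/1B1, methoxyresorufin for 1A2. Ki was taken as the x-intercept of Dixon plots (1/v0 vs [I]). Mean ± SD of three independent experiments. Selectivity ratios are ratios of these Ki.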

Homo sapiens = species: Homo sapiens; experiment: Selectivity ratio of Ki for human microsomal CYP1A1 to Ki for human microsomal CYP1A2
Procedure, shortened: as §1, with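 “1A2. […]” for “1A2.”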

Cytochrome P450 1B1 = biological target: T4, Cytochrome P450 1B1 (Homo sapiens, UniProt Q16678); experiment: Inhibition of human microsomal CYP1B1-dependent ethoxyresorufin-O-deethylase activity at 10 nM preincubated for 5 mins followed by NADPH regenerating solution and substrate addition measured over 6 mins by spectrofluorimetric analysis; details: 0.1 h, 0.01 µM
T4 sequence (Q16678 whole entry): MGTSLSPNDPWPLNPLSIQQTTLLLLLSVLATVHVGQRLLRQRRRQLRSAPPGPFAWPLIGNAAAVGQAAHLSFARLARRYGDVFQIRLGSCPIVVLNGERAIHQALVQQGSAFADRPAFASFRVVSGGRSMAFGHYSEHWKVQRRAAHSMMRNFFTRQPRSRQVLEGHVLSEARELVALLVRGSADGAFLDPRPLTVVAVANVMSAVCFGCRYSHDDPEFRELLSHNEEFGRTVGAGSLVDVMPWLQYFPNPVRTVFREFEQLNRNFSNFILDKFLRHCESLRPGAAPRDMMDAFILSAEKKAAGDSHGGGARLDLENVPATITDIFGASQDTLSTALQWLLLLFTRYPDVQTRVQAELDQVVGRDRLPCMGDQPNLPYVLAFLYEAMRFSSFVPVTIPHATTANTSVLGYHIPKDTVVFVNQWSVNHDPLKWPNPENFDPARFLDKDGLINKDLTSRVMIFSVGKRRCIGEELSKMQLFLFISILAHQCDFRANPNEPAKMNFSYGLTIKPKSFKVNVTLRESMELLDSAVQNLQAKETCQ
Procedure, shortened: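 Microsomal P450 in 0.1 M potassium phosphate pH 7.6 with MgCl2 and 10 nM inhibitor in DMSO, 2 mL final. Preincubated 5 min at 37 °C either with NADPH-regenerating solution, or without it, with NADPH then added at start. Reaction started with ethoxyresorufin (final 5 µM). Resorufin formation followed 6 min at 37 °C.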

Cc1cc2c(ccc3c(=O)cc(-c4ccccc4)oc32)o1
inhibition at 0.1 h, 0.01 µM (CYP1A2): > 90% | Activity [1]: Active | Ki (Cytochrome P450 1A2): 30 nM | Ratio Ki (Homo sapiens): 14 | inhibition (INH) (Cytochrome P450 1B1): Not Active
